Results on 12 compounds are retold here after ChEMBL document CHEMBL3822411, “Non-Substrate Based, Small Molecule Inhibitors of the Human Isoprenylcysteine Carboxyl Methyltransferase” (Medchemcomm, 2016).

In assay [1] the target is Protein-S-isoprenylcysteine O-methyltransferase (Homo sapiens, UniProt O60725). As to the kind of experiment: Inhibition of human isoprenylcysteine carboxyl methyltransferase expressed in yeast His10myc3N-Icmt membranes using AFC substrate and [14C]-SAM and incubated for 30 mins by liquid scintillation counting based methyltransferase vapor diffusion assay. The format is cell membranes. In outline: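 Crude yeast membranes (5 µg) in Tris-HCl 100 mM pH 7.4 with AFC 10 µM and [14C]-SAM 60 µM, compound at increasing concentrations, 5% DMSO; 37 °C 30 min, stopped with NaOH/SDS. Released radioactivity captured on filter paper over 2.5 h and counted. IC50 from specific activity (pmol/mg/min) versus concentration; three separate experiments in duplicate.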

Assay [2] is described as follows: Growth inhibition of human PANC1 cells expressing K-Ras G12D mutant after 5 days by MTT assay. As to conditions: PANC-1, 120 h. The format is functional, cell-based. In outline: (§1)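 MTT read-out; 1,000 cells per well seeded the day before, then medium replaced with inhibitor at increasing concentrations, 0.5% DMSO constant; 5 days at 37 °C. MTT (5 mg/mL solution) added for a further 4 h, formazan dissolved in DMSO, absorbance at 590 nm; mean absorbance per concentration plotted.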

Assay [3] in a line: Growth inhibition of human MIAPaCa2 cells expressing K-Ras G12C mutant after 5 days by MTT assay. It counts as functional, cell-based. The note with it: MIA PaCa-2, 120 h. In outline:
as §1

Sequence of Protein-S-isoprenylcysteine O-methyltransferase (O60725 whole entry, the tested form may be a part): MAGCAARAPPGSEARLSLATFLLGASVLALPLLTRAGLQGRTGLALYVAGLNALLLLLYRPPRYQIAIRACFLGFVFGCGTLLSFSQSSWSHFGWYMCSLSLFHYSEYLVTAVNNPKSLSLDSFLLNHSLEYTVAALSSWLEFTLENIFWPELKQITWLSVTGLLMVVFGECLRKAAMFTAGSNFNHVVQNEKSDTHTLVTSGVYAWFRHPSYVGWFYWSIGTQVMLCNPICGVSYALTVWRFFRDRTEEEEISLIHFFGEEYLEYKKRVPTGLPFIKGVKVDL

In assay [1], `Oc1c(C(c2cccs2)C2CCOCC2)ccc2ccccc12` (stereo not drawn) yielded an IC50 of 18 µM.

In turn, `Oc1c(C(c2cccs2)C2CCOCC2)ccc2cccnc12` (stereo not drawn) gave a concentration for half-maximal inhibition (IC50) in assay [1] of 14 µM. On the same count and under the same terms, the result for `COC(=O)CCSC/C=C(\C)CCn1cc(CCc2ccc(-c3ccccc3)cc2)nn1` reads 0.4 µM; that for `c1ccc(C(=C2CCOCC2)c2ccc3ccccc3c2)cc1`, greater than 50 µM. On the same count and under the same terms, the result for `O=C(c1ccc2ccccc2c1)C1CCOCC1` reads greater than 50 µM.

As for `c1csc(C(=C2CCOCC2)c2ccc3ccccc3c2)c1`, the IC50 in assay [2] was 78 µM; in assay [3], 31.9 µM. In assay [1], `Oc1c(C(=C2CCOCC2)c2cccs2)ccc2ccccc12` came in with an IC50 of 7.7 µM. This counts as single-digit micromolar.

In assay [1], `CN1CCC(C(c2ccc3ccccc3c2)c2cccs2)CC1` (stereo not drawn) came in with a half-maximal inhibitory concentration (IC50) greater than 50 µM. Regarding `OC(c1ccccc1)(c1cccs1)C1CCOCC1` (stereo not drawn), the IC50 in assay [1] was greater than 50 µM. Turning to `c1ccc(C(=C2CCOCC2)c2cccs2)cc1`, the IC50 in assay [1] was greater than 50 µM.

Take `c1ccc2cc(CC3CCOCC3)ccc2c1`: the IC50 in assay [1] is greater than 50 µM.

Regarding `c1csc(C(c2ccc3ccccc3c2)C2CCNCC2)c1` (stereo not drawn), the IC50 in assay [1] is greater than 50 µM.
